Activity calls are given as the source filed them. No cut-off for these calls is given here.
Legend:
[1] = biological target: T1, Tubulin (Bos taurus) (UniProt Q6B856+Q862F3); experiment: Inhibition of bovine brain tubulin polymerization at 5 uM by spectrophotometric analysis; details: TDE = time-dependent effect
How it was run: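 MAP-rich bovine brain tubulin (2 mg/mL) in 80 mM PIPES pH 6.9, 2 mM MgCl2, 0.5 mM EGTA, 5% glycerol, with DMSO or compound at 5 µM. Polymerization started with 1 mM GTP at 37 °C. Absorbance at 340 nm followed over 17 min (5 s intervals to 3 min, 10 s to 5 min, 30 s to 10 min, 60 s to 17 min).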

[2] = biological target: T1, Tubulin (Bos taurus); experiment: Inhibition of bovine brain tubulin polymerization at 10 uM measured every 5 secs for 0 to 3 mins , 10 secs for 3 to 5 mins, 30 secs for 5 to 10 mins, 60 secs for 10 to 17 mins by spectrophotometric analysis
[3] = system: HUVEC; experiment: Cytotoxicity against HUVEC assessed as inhibition of cell proliferation rate at 10 uM after 72 hrs by MTT assay relative to control; type: functional; details: Homo sapiens
[4] = system: HUVEC; experiment: Cytotoxicity against HUVEC assessed as inhibition of cell proliferation rate at 100 uM after 72 hrs by MTT assay relative to control; type: functional; details: Homo sapiens
[5] = system: A549; experiment: Inhibition of alpha-tubulin formation in human A549 cells at 50 nM after 24 hrs by TRITC/Hoechst 33258 staining-based immunofluorescence microscopic analysis; type: cell-based
[6] = system: HUVEC; experiment: Antiangiogenic activity in HUVEC assessed as inhibition of tubular structure formation at 0.033 to 0.33 uM after 8 hrs by microscopic analysis; type: functional, cell-based; details: Homo sapiens
[7] = system: Thoracic aorta; experiment: Antiangiogenic activity in Sprague-Dawley rat thoracic aorta ring assessed as inhibition of microvessel outgrowth at 0.33 uM measured on day 6 by inverse microscopic analysis; type: functional, tissue-based
How it was run: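 Aortas from 6-week Sprague Dawley rats taken under ether anesthesia, rinsed in serum-free M199 and cut into 1-mm rings. Rings embedded in Matrigel and held 1 h at 37 °C. Serum-free M199, with or without 20% FBS, then added with test agents at various concentrations. Sprouting imaged by inverted microscope on day 6.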

[8] = biological target: T1, Tubulin (Bos taurus); experiment: Inhibition of bovine brain tubulin polymerization at 3 uM measured every 5 secs for 0 to 3 mins , 10 secs for 3 to 5 mins, 30 secs for 5 to 10 mins, 60 secs for 10 to 17 mins by spectrophotometric analysis
[9] = system: A549; experiment: Cytotoxicity against human A549 cells assessed as inhibition of cell proliferation rate after 72 hrs by MTT assay; type: functional, cell-based; details: A549, 72 h
How it was run: (§1)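 Cells seeded at 3.5 × 10^4 cells/mL and cultured 24 h (37 °C, 5% CO2), then exposed to compounds for 72 h. DMSO at 0.5% final served as the vehicle control. IC50 taken from triplicate experiments, reported as mean.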

[10] = system: HUVEC; experiment: Induction of vascular disruption in HUVEC after 16 hrs by inverted microscopic analysis; type: functional, cell-based; details: Homo sapiens
[11] = system: A549; experiment: Inhibition of alpha-tubulin formation in human A549 cells at 250 uM after 24 hrs by TRITC/Hoechst 33258 staining-based immunofluorescence microscopic analysis; type: cell-based
[12] = system: HUVEC; experiment: Cytotoxicity against HUVEC assessed as inhibition of cell proliferation rate after 72 hrs by MTT assay; type: functional, cell-based; details: Homo sapiens; how it was run: as §1
[13] = system: HCT-116; experiment: Cytotoxicity against human HCT116 cells assessed as inhibition of cell proliferation rate after 72 hrs by MTT assay; type: functional, cell-based; details: HCT-116, 72 h; how it was run: as §1
[14] = system: HepG2; experiment: Cytotoxicity against human HepG2 cells assessed as inhibition of cell proliferation rate after 72 hrs by MTT assay; type: functional, cell-based; details: HepG2, 72 h; how it was run: as §1

| SMILES | inhibition at 10 µM [3] | inhibition at 100 µM [4] | further results |
| --- | --- | --- | --- |
| O=C(Nc1scnc1-c1nc2ccccc2[nH]1)NC1CC1 |  |  | inhibition [1]: tde |
| CC(=O)O[C@H]1C(=O)[C@@]2(C)[C@H]([C@H](OC(=O)c3ccccc3)[C@]3(O)C[C@H](OC(=O)[C@H](O)[C@@H](NC(=O)c4ccccc4)c4ccccc4)C(C)=C1C3(C)C)[C@]1(OC(C)=O)CO[C@@H]1C[C@@H]2O |  |  | inhibition [2]: inactive |
| c1ccc(Cn2c(-c3ccccc3)nc3ccccc32)cc1 | 7% | 38% |  |
| CC[C@]1(O)C[C@@H]2CN(CCc3c([nH]c4ccccc34)[C@@](C(=O)OC)(c3cc4c(cc3OC)N(C)[C@H]3[C@@](O)(C(=O)OC)[C@H](OC(C)=O)[C@]5(CC)C=CCN6CC[C@]43[C@@H]65)C2)C1 |  |  | inhibition [5]: Active |
| CCN(CC)CCNC(=O)c1c(C)[nH]c(/C=C2\C(=O)Nc3ccc(F)cc32)c1C |  |  | inhibition [6]: Active; inhibition [7]: Active |
| c1ccc2cc3[nH]c(-c4cscn4)nc3cc2c1 | 2% | 59% |  |
| COC(=O)Nc1nc2cc(C(=O)c3cccs3)ccc2[nH]1 |  |  | inhibition [8]: Active |
| c1cc2[nH]c(-c3cscn3)nc2cn1 | 8% | 0% |  |
| Cc1ccc2nc(-c3ccccn3)[nH]c2c1 | 7% | 10% |  |
| O=C(c1ccccc1)c1ccc2[nH]c(-c3cscn3)nc2c1 |  |  | inhibition [1]: tde |
| Cc1cc2nc(-c3cscn3)[nH]c2cc1C | 0% | 0% |  |
| c1ccc2[nH]cnc2c1 [BENZIMIDAZOLE] | 0% | 11% | IC50 [9]: > 100 µM; IC50 [10]: > 250 µM; inhibition [11]: Active; IC50 [12]: > 100 µM; IC50 [13]: > 100 µM; IC50 [14]: > 100 µM |
| Clc1ccc2[nH]c(-c3cscn3)nc2c1 | 7% | 53% |  |

Reference: ChEMBL document CHEMBL3585241, “Synthesis and biological evaluation of thiabendazole derivatives as anti-angiogenesis and vascular disrupting agents” (Bioorg Med Chem, 2015)
